The source of these data is ChEMBL document CHEMBL4118251 (J Med Chem, 2018).

Data set [1] in a line: Plasma concentration in diet-induced obesity cynomolgus monkey model at 8 ug/kg, sc for 6 weeks measured 1 hr post dose on day 43 by LC-MS analysis. The data set is classed as ADME, organism-based, Macaca fascicularis. The settings on record: 0.008 mg/kg. Summed up:
(§1)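 Obese diabetic cynomolgus monkeys were dosed once daily sc with PBS-diluted drug for 6 weeks. On day 43, blood was drawn just before dosing and at 1, 2, 4, 8 and 22 h after, into EDTA-2K tubes. Plasma was separated at 2500 × g for 10 min at 4 °C. The dual agonist was measured by LC-MS after protein precipitation; liraglutide was measured by ELISA.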

The test system of data set [2] is Cynomolgus monkey. As to the kind of experiment: Antiobesity activity in diet-induced obesity cynomolgus monkey model assessed as reduction in body weight at 1.5 ug/kg on day 1 to 3, 3 ug/kg on day 4 to 6, 4.5 ug/kg on day 7 to 9, 6 ug/kg from day 10 to 17 and 8 ug/kg on day 18 to 42 administered sc once daily measured every 3 to 4 days during compound dosing relative to control. The data set is classed as functional, Macaca fascicularis. The arrangement: scale not given: the % may be the effect or the level left. Put shortly:
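Obese diabetic cynomolgus monkeys were offered about 680 kcal/day. They were block-randomized into 3 groups by body weight, fasted glucose and %HbA1C. Dosing was once daily sc in PBS vehicle over a 6-week study with ramped doses. Food and water intake were logged daily, and body weight was measured every 3–4 days. Two insulin-requiring vehicle animals were excluded.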

The species named for the next data set is Homo sapiens. Briefly: Selectivity ratio of EC50 for human glucagon receptor expressed in HEK293 cells to EC50 for human GLP1R expressed in HEK293 cells. The class given is cell-based. Summed up:
(§2)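 HEK293 lines stably expressing human or monkey receptor were detached with accutase. Cells were resuspended at 400 000 cells/mL in HBSS/20 mM HEPES/0.1% BSA/2 mM IBMX and exposed to peptide for 30 min at room temperature. cAMP was read by HTRF (665/620 nm) after 1 h lysis.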

In data set [3] the test system is Cynomolgus monkey. As to the kind of experiment: Potency index, ratio of liraglutide dose to compound dose for antiobesity activity in diet-induced obesity cynomolgus monkey model assessed as reduction in body weight administered sc once daily measured every 3 to 4 days during compound dosing. The data set is classed as functional, Macaca fascicularis.
For another data set, the target named is Glucagon receptor (Homo sapiens, UniProt P47871). Briefly: Agonist activity at human glucagon receptor expressed in HEK293 cells assessed as cAMP accumulation after 30 mins by HTRF assay. The class given is functional, cell-based. (Changes in cAMP serve as a functional read-out for many G protein-coupled receptors.)
Sequence of Glucagon receptor (P47871 whole entry): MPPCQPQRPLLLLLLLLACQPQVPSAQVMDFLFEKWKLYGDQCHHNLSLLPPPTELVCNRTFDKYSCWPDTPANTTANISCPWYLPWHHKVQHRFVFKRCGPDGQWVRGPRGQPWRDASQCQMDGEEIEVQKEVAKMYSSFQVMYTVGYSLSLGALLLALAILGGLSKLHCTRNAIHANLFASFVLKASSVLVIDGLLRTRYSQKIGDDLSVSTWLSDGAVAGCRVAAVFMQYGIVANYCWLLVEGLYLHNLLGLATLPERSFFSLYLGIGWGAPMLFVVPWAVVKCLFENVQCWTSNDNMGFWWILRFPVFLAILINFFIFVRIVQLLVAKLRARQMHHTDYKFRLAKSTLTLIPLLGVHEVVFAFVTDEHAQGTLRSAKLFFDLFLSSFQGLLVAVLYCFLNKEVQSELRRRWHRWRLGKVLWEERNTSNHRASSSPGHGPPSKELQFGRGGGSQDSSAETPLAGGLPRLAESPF
The nature of data set [4]: Agonist activity at monkey GIP receptor expressed in HEK293 cells assessed as cAMP accumulation after 30 mins by HTRF assay. The class given is cell-based, Macaca mulatta. The settings on record: Macaca mulatta, HEK293, 0.5 h. Put shortly: as §2
The target of data set [5] is Glucagon-like peptide 1 receptor (Homo sapiens, UniProt P43220). As to the kind of experiment: Agonist activity at human GLP1R expressed in HEK293 cells assessed as cAMP accumulation after 30 mins by HTRF assay. The class given is functional, cell-based.
Sequence of Glucagon-like peptide 1 receptor (Homo sapiens, UniProt P43220) (P43220 whole entry): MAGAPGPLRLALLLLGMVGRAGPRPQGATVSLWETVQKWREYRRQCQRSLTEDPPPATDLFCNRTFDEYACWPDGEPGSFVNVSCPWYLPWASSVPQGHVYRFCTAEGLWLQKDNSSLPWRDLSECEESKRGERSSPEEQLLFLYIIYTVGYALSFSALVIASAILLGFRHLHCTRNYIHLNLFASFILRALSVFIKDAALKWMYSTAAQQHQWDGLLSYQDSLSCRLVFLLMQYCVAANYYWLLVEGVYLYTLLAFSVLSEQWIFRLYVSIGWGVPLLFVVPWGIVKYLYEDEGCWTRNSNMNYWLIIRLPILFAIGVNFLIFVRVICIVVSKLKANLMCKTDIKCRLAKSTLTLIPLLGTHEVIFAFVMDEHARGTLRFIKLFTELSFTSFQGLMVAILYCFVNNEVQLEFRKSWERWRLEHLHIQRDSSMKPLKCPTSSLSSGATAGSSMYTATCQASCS
Data set [6] in a line: Ratio of EC50 for monkey glucagon receptor expressed in HEK293 cells to EC50 for human glucagon receptor expressed in HEK293 cells. The data set is classed as cell-based. Put shortly: as §2
Data set [7] in a line: Plasma concentration in diet-induced obesity cynomolgus monkey model at 8 ug/kg, sc for 6 weeks measured 4 hrs post dose on day 43 by LC-MS analysis. The data set is classed as ADME, organism-based, Macaca fascicularis. To be noted: 0.008 mg/kg. Put shortly: as §1
The nature of data set [8]: Plasma concentration in diet-induced obesity cynomolgus monkey model at 8 ug/kg, sc for 6 weeks measured 8 hrs post dose on day 43 by LC-MS analysis. The class given is ADME, organism-based, Macaca fascicularis. The settings on record: 0.008 mg/kg. Put shortly:
as §1

A short description of data set [9]: Solubility in pH 4.5 acetate buffer at 10 mg/ml after 2 hrs in presence of 0.5% phenol by UPLC-UV analysis.
A short description of data set [10]: Agonist activity at monkey glucagon receptor expressed in HEK293 cells assessed as cAMP accumulation after 30 mins by HTRF assay. The settings on record: Macaca mulatta, HEK293, 0.5 h. The data set is classed as cell-based, Macaca mulatta. Put shortly: as §2
Data set [11] addresses T1, Gastric inhibitory polypeptide receptor (Homo sapiens, UniProt P48546).
T1 sequence (P48546 whole entry): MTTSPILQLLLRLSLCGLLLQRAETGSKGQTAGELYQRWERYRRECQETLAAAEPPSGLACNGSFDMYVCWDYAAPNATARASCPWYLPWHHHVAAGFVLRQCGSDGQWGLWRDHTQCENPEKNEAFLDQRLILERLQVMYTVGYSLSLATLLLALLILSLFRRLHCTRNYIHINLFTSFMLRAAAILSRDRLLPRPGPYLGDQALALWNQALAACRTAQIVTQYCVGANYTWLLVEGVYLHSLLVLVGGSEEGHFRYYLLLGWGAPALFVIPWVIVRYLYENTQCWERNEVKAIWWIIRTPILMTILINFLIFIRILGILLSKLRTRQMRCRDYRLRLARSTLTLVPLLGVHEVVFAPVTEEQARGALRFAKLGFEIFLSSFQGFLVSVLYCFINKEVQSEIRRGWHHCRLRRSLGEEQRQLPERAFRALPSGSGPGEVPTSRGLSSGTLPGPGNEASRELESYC
As to the kind of experiment: Agonist activity at human GIP receptor expressed in HEK293 cells assessed as cAMP accumulation after 30 mins by HTRF assay. The data set is classed as functional, cell-based.

A short description of data set [12]: Solubility in pH 4.5 acetate buffer at 10 mg/ml after 2 hrs in presence of 0.5% phenol by UPLC-UV analysis. The data set is classed as physicochemical. Summed up: (§3)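 Buffers were 100 mM sodium acetate pH 4.5 or 100 mM sodium phosphate pH 7.4, with or without 0.5% phenol. Solid peptide was dispersed at 10 mg/mL, with content corrected by UPLC-MS and ion chromatography, and gently agitated for 2 h. After centrifugation (15 min, 3000 rcf), the supernatant was diluted 1:10 and quantified by UPLC-UV against a DMSO standard curve.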

Data set [13] is described as follows: Solubility in pH 4.5 acetate buffer at 10 mg/ml after 2 hrs by UPLC-UV analysis. The data set is classed as physicochemical. Put shortly: as §3
Data set [14] is described as follows: AUC (0 to 22 hrs) in diet-induced obesity cynomolgus monkey model at 8 ug/kg, sc for 6 weeks on day 43 by LC-MS analysis. The arrangement: dose 8 ug/kg, time < 22 hr, route subcutaneous. The settings on record: in vivo, 0.008 mg/kg. The class given is ADME, organism-based, Macaca fascicularis. Summed up: as §1
Data set [15] can be described thus: Solubility in pH 4.5 acetate buffer at 10 mg/ml after 2 hrs by UPLC-UV analysis.
Data set [16] deals with Glucagon-like peptide 1 receptor (Macaca fascicularis, UniProt F8V479). Briefly: Agonist activity at monkey GLP1R expressed in HEK293 cells assessed as cAMP accumulation after 30 mins by HTRF assay. The data set is classed as cell-based, Macaca mulatta.
Sequence of Glucagon-like peptide 1 receptor (Macaca fascicularis, UniProt F8V479) (F8V479 whole entry): as the sequence (P43220 whole entry) above, with A4T, M17V, S135N, F143S, S225G, L228V, L260F, W264R, I272V counted along it
Data set [17] deals with Cynomolgus monkey. As to the kind of experiment: Hypoglycemic activity in diet-induced obesity cynomolgus monkey model assessed as plasma HbA1c level at 1.5 ug/kg on day 1 to 3, 3 ug/kg on day 4 to 6, 4.5 ug/kg on day 7 to 9, 6 ug/kg from day 10 to 17 and 8 ug/kg on day 18 to 42 administered sc once daily measured on day 43 post last dose (reference value: 8.7 +/- 0.8%). The data set is classed as functional, Macaca fascicularis.

Data set [18] can be described thus: Plasma concentration in diet-induced obesity cynomolgus monkey model at 8 ug/kg, sc for 6 weeks measured […] dose on day 43 by LC-MS analysis. The class given is ADME, organism-based, Macaca fascicularis. To be noted: 0.008 mg/kg. Summed up: as §1
The nature of data set [19]: Plasma concentration in diet-induced obesity cynomolgus monkey model at 8 ug/kg, sc for 6 weeks measured 22 hrs post dose on day 43 by LC-MS analysis. The data set is classed as ADME, organism-based, Macaca fascicularis. The settings on record: 0.008 mg/kg. Put shortly:
as §1

A short description of data set [20]: Plasma concentration in diet-induced obesity cynomolgus monkey model at 8 ug/kg, sc for 6 weeks measured 2 hrs post dose on day 43 by LC-MS analysis. To be noted: 0.008 mg/kg. The data set is classed as ADME, organism-based, Macaca fascicularis. Put shortly:
as §1

Structures are written as SMILES.

As a reminder, the EC50 is the concentration at which the effect is half-maximal. As usually defined, the solubility is how much of the substance goes into solution per volume. By AUC is commonly meant the area under the concentration-time curve, a measure of exposure. As to `CCCCCCCCCCCCCCCCC(=O)[C@H](CCN[C@@H](CCC(=O)NCCCC[C@H](NC(=O)[C@H](CCC(N)=O)NC(=O)[C@H](CCCCN)NC(=O)[C@H](CO)NC(=O)[C@H](CC(C)C)NC(=O)[C@H](CC(=O)O)NC(=O)[C@H](CO)NC(=O)[C@@H](NC(=O)[C@H](Cc1ccccc1)NC(=O)[C@@H](NC(=O)CNC(=O)[C@H](CCC(N)=O)NC(=O)C(C)(C)NC(=O)[C@@H](N)Cc1cnc[nH]1)[C@@H](C)O)[C@@H](C)O)C(=O)N[C@@H](CC(=O)O)C(=O)N[C@@H](CCC(=O)O)C(=O)N[C@@H](CCC(N)=O)C(=O)N[C@@H](CCCNC(=N)N)C(=O)N[C@@H](C)C(=O)N[C@@H](CCCCN)C(=O)N[C@@H](CC(C)C)C(=O)N[C@@H](Cc1ccccc1)C(=O)N[C@H](C(=O)N[C@@H](CCC(=O)O)C(=O)N[C@@H](Cc1c[nH]c2ccccc12)C(=O)N[C@@H](CC(C)C)C(=O)NC(C)(C)C(=O)N[C@@H](C)C(=O)NCC(=O)NCC(=O)N1CCC[C@H]1C(=O)N1CCC[C@H]1C(=O)N[C@@H](CO)C(=O)N[C@@H](C)C(=O)N[C@@H](CCCCN)C(=O)N1CCC[C@H]1C(=O)N1CCC[C@H]1C(=O)N1CCC[C@H]1C(=O)N[C@@H](CCCCN)C(N)=O)[C@@H](C)CC)C(=O)O)C(=O)O`, in data set [1], the concentration at 1 h turned out to be 21.6 ng/mL. For the same compound, the Activity in the data set on Cynomolgus monkey [2] is recorded as 6.9%; in the data set with Cynomolgus monkey [17] it was 7.1%. Moreover, the Ratio EC50 in the data set listed under Homo sapiens was 10 to 15; in data set [6], 4. For the same compound, the Ratio in the data set on Cynomolgus monkey [3] was determined as 5. In addition, the EC50 on Glucagon receptor was determined as 0.029 nM; in data set [4], 2.05 nM; in data set [5], 0.0018 nM; in data set [10] it was 0.129 nM; in data set [11], 2.03 nM; in data set [16], 0.002 nM. Further, the concentration at 4 h in data set [7] is 24.3 ng/mL. The compound also came in with a concentration at 8 h in [8] of 12.4 ng/mL. Further, the solubility at 2 h in [9], in data set [12], in [13] and in data set [15] was not below 10000 µg/mL in each case. This compound gave an AUC at 22 h in data set [14] of 254 ng·h/mL. In data set [18], this compound yielded a concentration at 1008 h of 0.66 ng/mL. This compound displayed a concentration at 22 h in data set [19] of 0.69 ng/mL. In data set [20], the concentration at 2 h is 28 ng/mL.
